Source: ChEMBL document CHEMBL5154905, “Reversible Monoacylglycerol Lipase Inhibitors: Discovery of a New Class of Benzylpiperidine Derivatives” (J Med Chem, 2022)
The source made the active and inactive calls. The rule behind the calls is not given here.

Experiments:
[1] = molecular target: T1, Monoacylglycerol lipase ABHD6 (Mus musculus) (UniProt Q8R2Y0); assay: Inhibition of ABHD6 in mouse brain membrane at 10 uM using TAMRA-FP serine hydrolase probe as substrate preincubated for 25 mins followed by substrate addition and measured after 25 mins SDS-PAGE analysis; assay type: cell membranes; conditions: time 50.0 min
T1 sequence (whole entry): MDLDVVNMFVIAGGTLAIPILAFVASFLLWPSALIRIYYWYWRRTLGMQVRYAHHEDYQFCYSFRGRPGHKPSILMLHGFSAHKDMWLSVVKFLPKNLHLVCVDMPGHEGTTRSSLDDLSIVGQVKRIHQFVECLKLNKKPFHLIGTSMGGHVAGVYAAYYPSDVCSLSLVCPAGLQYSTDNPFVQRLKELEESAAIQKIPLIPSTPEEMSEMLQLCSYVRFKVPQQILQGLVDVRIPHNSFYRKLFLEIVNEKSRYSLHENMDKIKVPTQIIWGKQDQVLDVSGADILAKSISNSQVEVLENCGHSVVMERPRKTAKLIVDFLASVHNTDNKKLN
How it was run: (§1)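 Mouse half-brain membrane fraction (800g supernatants spun at 16000g, 4 °C; pellet in 50 mM Tris-HCl pH 7.4), diluted to 4 mg/mL in PBS. Preincubated 25 min at 25 °C with test agent (10 μM final) or DMSO, then TAMRA-FP (125 nM final) 25 min at 25 °C. Stopped in Laemmli buffer at 90 °C, run on 12% SDS-PAGE, in-gel fluorescence read. Coomassie confirmed loading. Three independent experiments.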

[2] = molecular target: T2, Lysophosphatidylserine lipase ABHD12 (Mus musculus) (UniProt Q99LR1); assay: Inhibition of ABHD12 in mouse brain membrane at 10 uM using TAMRA-FP serine hydrolase probe as substrate preincubated for 25 mins followed by substrate addition and measured after 25 mins SDS-PAGE analysis; assay type: cell membranes; conditions: time 50.0 min; how it was run: as §1
T2 sequence (whole entry): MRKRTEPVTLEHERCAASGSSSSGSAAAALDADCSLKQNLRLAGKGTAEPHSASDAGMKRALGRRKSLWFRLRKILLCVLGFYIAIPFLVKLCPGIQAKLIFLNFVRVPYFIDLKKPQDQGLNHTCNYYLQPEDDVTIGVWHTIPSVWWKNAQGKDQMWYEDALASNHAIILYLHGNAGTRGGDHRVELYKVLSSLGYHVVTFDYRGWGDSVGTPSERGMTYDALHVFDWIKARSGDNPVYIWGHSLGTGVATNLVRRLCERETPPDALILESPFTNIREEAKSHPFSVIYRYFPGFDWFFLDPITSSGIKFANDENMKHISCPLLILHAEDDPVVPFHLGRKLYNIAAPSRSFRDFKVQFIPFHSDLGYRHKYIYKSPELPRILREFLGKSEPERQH

PDAC-3 [3] = assay: Antiproliferative activity against human PDAC-3 cells assessed as cell growth inhibition incubated for 72 hrs by sulforhodamine B assay; assay type: functional, cell-based
How it was run: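 Primary PDAC3 culture in RPMI-1640 with 10% newborn calf serum, penicillin/streptomycin, 37 °C, 5% CO2. Seeded 5000 cells/well; after 24 h exposed 72 h to MAGL inhibitor (0.1–50 μM, DMSO stock diluted in medium).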

PDAC-3 [4] = assay: Induction of apoptosis in human PDAC-3 cells at IC50 measured after 72 hrs by Annexin-V/FITC staining based assay; assay type: functional, cell-based
How it was run: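 Fixed with paraformaldehyde, stained with annexin V/FITC in HEPES-buffered saline (pH 7.4) with 2.5 mM CaCl2. Fluorescence read at ex 485/em 535 nm and normalised to cell number from crystal violet staining (595 nm). Triplicate measurements, expressed relative to untreated control.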

PDAC-3 [5] = assay: Induction of apoptosis in human PDAC-3 cells assessed as increase in caspase-3 level at IC50 measured after 72 hrs by immunoassay; assay type: functional, cell-based
How it was run: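 Cell extracts assayed with a human active caspase-3 ELISA; absorbance 450 nm minus 540 nm. Quantified against a recombinant human caspase-3 standard curve. Triplicate measurements, expressed relative to untreated cells.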

[6] = molecular target: T3, Fatty-acid amide hydrolase 1 (Mus musculus) (UniProt O08914); assay: Inhibition of FAAH in mouse brain membrane at 10 uM using TAMRA-FP serine hydrolase probe as substrate preincubated for 25 mins followed by substrate addition and measured after 25 mins SDS-PAGE analysis; assay type: cell membranes; conditions: time 50.0 min; how it was run: as §1
T3 sequence (whole entry): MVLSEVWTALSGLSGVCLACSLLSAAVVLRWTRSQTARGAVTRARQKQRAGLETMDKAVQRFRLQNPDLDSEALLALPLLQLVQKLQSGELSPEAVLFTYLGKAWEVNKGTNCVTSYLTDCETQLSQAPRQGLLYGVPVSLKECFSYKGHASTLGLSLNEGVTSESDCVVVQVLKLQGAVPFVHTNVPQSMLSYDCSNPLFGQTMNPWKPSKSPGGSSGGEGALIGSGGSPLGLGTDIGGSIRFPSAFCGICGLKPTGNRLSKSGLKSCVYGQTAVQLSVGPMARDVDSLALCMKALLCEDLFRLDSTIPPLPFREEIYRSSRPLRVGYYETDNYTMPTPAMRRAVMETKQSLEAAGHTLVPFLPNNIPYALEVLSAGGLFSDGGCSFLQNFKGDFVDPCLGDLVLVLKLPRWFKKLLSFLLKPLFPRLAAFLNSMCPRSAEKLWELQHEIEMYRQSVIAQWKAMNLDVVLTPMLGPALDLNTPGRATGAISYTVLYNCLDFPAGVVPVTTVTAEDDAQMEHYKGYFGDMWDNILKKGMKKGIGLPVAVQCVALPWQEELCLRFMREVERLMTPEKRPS

[7] = Stability of the compound in pooled human plasma at 3 mM measured up to 24 hrs by UV/LC-MS assay; assay type: ADME, cell-free; conditions: read-out: Stability
[8] = Stability of the compound in MeOH solution at 500 uM measured up to 24 hrs by UV/LC-MS analysis; assay type: physicochemical
[9] = Apparent permeability of the compound in PBS buffer pH 7.4 assessed as membrane retention at 0.5 mM incubated for 5 hrs by PAMPA based UV/LC-MS analysis; assay type: ADME; conditions: pH 7.4, 5 h, 500 µM
[10] = Stability of the compound in PBS buffer at pH 7.4 at 500 uM measured up to 24 hrs by UV/LC-MS analysis; assay type: physicochemical; conditions: pH 7.4, 24 h
[11] = Aqueous solubility of compound at 1 mg/ml incubated for 24 hrs by LC-MS/MS analysis; assay type: physicochemical; conditions: buffer
[12] = Cytotoxicity against human hTERT-HPNE cells assessed as cell growth inhibition incubated for 72 hrs by sulforhodamine B assay; assay type: toxicity, cell-based
How it was run: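 SRB growth-inhibition assay. Cells were seeded at 5000 per well and treated after 24 h, once a monolayer had formed, with MAGL inhibitors (0.1–50 μM) for 72 h. Cells were then fixed with trichloroacetic acid at 4 °C and stained with SRB. Bound dye was dissolved in Tris base and read at 490 and 540 nm. IC50 came from curve fitting.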

[13] = Induction of apoptosis in human PDAC-2 cells assessed as fold change in apoptotic rate at IC50 measured after 72 hrs by Annexin-V/FITC staining based assay relative to control; assay type: functional
How it was run: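 Then paraformaldehyde-fixed and stained with annexin V/FITC in HEPES/NaCl/CaCl2 buffer, pH 7.4. Fluorescence read at ex 485/em 535 nm, normalised to cell number by crystal violet (595 nm). Expressed relative to untreated control (=1). Triplicate, mean ± SEM.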

PDAC-3 [14] = assay: Induction of apoptosis in human PDAC-3 cells assessed as reduction in Bcl-2 […] expression at 5 times IC50 incubated for 24 hrs by qRT-PCR analysis; assay type: functional, cell-based
PDAC-3 [15] = assay: Antimigratory activity against human PDAC-3 cells assessed as reduction in MMP9 expression at 5 times IC50 incubated for 24 hrs by qRT-PCR analysis; assay type: functional, cell-based
PDAC-3 [16] = assay: Synergistic antiproliferative activity against human PDAC-3 cells assessed as increase in ENT1 expression at 5 times IC50 incubated for 24 hrs in presence of gemcitabine by qRT-PCR analysis; assay type: functional, cell-based

Q: Which inhibition [1] does the source give for `CCCCCCCCCCC[C@@H](C[C@@H]1OC(=O)[C@H]1CCCCCC)OC(=O)[C@H](CC(C)C)NC=O` here?
A: Active

Q: What about the inhibition [2] of the same compound?
A: Active

Q: What does the source list for `O=C(Oc1ccc([N+](=O)[O-])cc1)N1CCC(C(O)(c2ccc3c(c2)OCO3)c2ccc3c(c2)OCO3)CC1`?
A: Activity (PDAC-3 [3]): Active; Activity (PDAC-3 [4]): Active; Activity (PDAC-3 [5]): Active

Q: Which inhibition [6] does the source give for `NC(=O)c1cccc(-c2cccc(OC(=O)NC3CCCCC3)c2)c1` here?
A: Active

Q: What does the source list for `O=C(c1ccc(Sc2cccc(C(F)(F)F)c2)cc1)C1CCN(C(=O)c2cc(O)ccc2F)CC1`?
A: half-life at 3000 µM [7]: > 24 h; Stability [8]: > 24 h; R% [9]: 52.6%; Stability [10]: > 24 h; logS0 [11]: < -8.702; solubility [11]: < 1 ng/mL

Q: With `CN(Cc1cccc(-c2ccncc2)c1)C(=O)Oc1ccc(-c2ccc(C(N)=O)cc2)cc1` as the compound, how does the inhibition [1] read?
A: Active

Q: For `O=C(c1cc(O)ccc1F)N1CCC(Cc2cccc(Oc3cc(C(F)(F)F)ccn3)c2)CC1`, which half-life at 3000 µM [7] is on record?
A: > 24 h

Q: And the Stability [8]?
A: > 24 h

Q: What about the R% [9] of the same compound?
A: 38.9%

Q: And the IC50 at 72 h [12]?
A: > 20 µM

Q: And the Stability [10]?
A: > 24 h

Q: And the Activity (PDAC-3 [4])?
A: Active

Q: What about the “fold change (FC)” value [13] of the same compound?
A: 4

Q: What about the Activity (PDAC-3 [5]) of the same compound?
A: Active

Q: What about the Activity (PDAC-3 [14]) of the same compound?
A: Active

Q: What about the Activity (PDAC-3 [15]) of the same compound?
A: Active

Q: And the Activity (PDAC-3 [16])?
A: Active

Q: And the logS0 [11]?
A: < -8.676

Q: And the solubility [11]?
A: < 1 ng/mL

Q: For `Nc1ccn([C@@H]2O[C@H](CO)[C@@H](O)C2(F)F)c(=O)n1`, which Activity (PDAC-3 [4]) is on record?
A: Active

Q: And the Activity (PDAC-3 [5])?
A: Active

Q: For `O=C(OC(C(F)(F)F)C(F)(F)F)N1CCN(Cc2ccc(C(F)(F)F)cc2N2CCCC2)CC1`, which Activity (PDAC-3 [3]) is on record?
A: Active

Q: And the Activity (PDAC-3 [4])?
A: Active

Q: And the Activity (PDAC-3 [5])?
A: Active
